Test results from ChEMBL document CHEMBL1152770, “Inhibitors of hepatitis C virus polymerase: synthesis and biological characterization of unsymmetrical dialkyl-hydroxynaphthalenoyl-benzothiadiazines” (J Med Chem, 2009).

Key:
[1] = Ratio of drug level in liver to plasma in rat at 5 mg/kg, po after 12 hrs; assay type: ADME, organism-based; design: dose 5 mg/kg, route oral
Method in brief: (§1)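 Rats dosed orally at 5 mg/kg, four groups, sacrificed at 6 and 12 h. Plasma and liver homogenate extracted by acetonitrile protein precipitation with internal standard and quantified by LC-MS (negative-ion MRM). Liver/plasma ratio taken from the two concentrations.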

[2] = Plasma concentration in rat at 5 mg/kg, po after 6 hrs; assay type: ADME, organism-based; design: dose 5 mg/kg, route oral
Method in brief: (§2)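 Vehicle DMSO:PEG400 (10:90, v/v). Dosing at 5 mg/kg in rat and monkey; dog 5 mg/kg or 2.5 mg/kg. Protein precipitation with acetonitrile, then LC-MS/MS in negative-ion MRM (m/z 516.2→437.0) against spiked standards with internal standard.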

[3] = Plasma concentration in rat at 5 mg/kg, po after 12 hrs; assay type: ADME, organism-based; design: dose 5 mg/kg, route oral; method in brief: as §2
[4] = Ratio of drug level in liver to plasma in rat at 5 mg/kg, po after 6 hrs; assay type: ADME, organism-based; design: dose 5 mg/kg, route oral; method in brief: as §1
[5] = Drug level in rat liver at 5 mg/kg, po after 12 hrs; assay type: ADME, organism-based; design: dose 5 mg/kg, route oral; settings: read-out: Drug uptake; method in brief: as §1
[6] = Drug level in rat liver at 5 mg/kg, po after 6 hrs; assay type: ADME, organism-based; design: dose 5 mg/kg, route oral; settings: read-out: Drug uptake; method in brief: as §1
[7] = Inhibition of HCV isolate BK NS5B polymerase after 3 hrs by scintillation counting
[8] = Inhibition of HCV isolate H77 NS5B polymerase after 3 hrs by scintillation counting

| IC50 [7] [nM] | IC50 [8] [nM] | SMILES | Kp at 12 h [1] | concentration at 6 h [2] [nM] | concentration at 12 h [3] [nM] | Kp at 6 h [4] | concentration at 12 h [5] [ng/g] | concentration at 6 h [6] [ng/g] |
| --- | --- | --- | --- | --- | --- | --- | --- | --- |
|  |  | CC(C)(C)CC[C@@]1(C)C(=O)C(C2=NS(=O)(=O)c3cc(NS(C)(=O)=O)ccc3N2)=C(O)c2ccccc21 | 20 | 2240 | 320 | 17 | 4190 | 21800 |
| 2300 | 624 | CC(C)CC[C@]1(C)C(=O)C(C2=NS(=O)(=O)c3cc(NS(C)(=O)=O)ccc3N2)=C(O)c2ccccc21 |  |  |  |  |  |  |
